Data taken from publication PMC4726456 (Cell, 2014).
“And” between values parts separate entries of the source, which are not always exact repeats. Equal values may be shown once.

Tests used:
[1] = system: tubulin; experiment: Tubulin acetylation assay; type: biochemical
[2] = system: microtubules; experiment: Microtubule acetylation assay; type: biochemical; settings: bulk measurements
[3] = target: microtubules; experiment: TAT binding to microtubules in sedimentation assays; settings: read-out: Kd for microtubules, Figure S3B and C
[4] = system: unpolymerized tubulin; experiment: TAT-tubulin complex formation by analytical ultracentrifugation; type: binding; settings: TAT concentrations as high as 40 µM
[5] = system: dolastatin-induced tubulin rings; experiment: Stacking of dolastatin-induced tubulin rings by TAT; settings: Figures S3D, S3E
[6] = system: tubulin polymers; experiment: TAT activity with tubulin polymers of diverse geometries; type: biochemical; settings: Figure 3A, N≥3
Method in brief: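 Microtubule substrate was stabilized with 20 µM taxol. Negative-stain EM confirmed dolastatin-10 rings, Zn sheets and microtubules under the reaction conditions. Values are means ± S.E.M. (N≥3), compared by t-test.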

[7] = system: microtubules; experiment: Single-molecule TIRF of TAT-GFP scanning on microtubules; type: binding; settings: for Effect on TAT-GFP microtubule scanning: saturating concentration of MAP
[8] = system: microtubules; type: biochemical; settings: for Effect on microtubule acetylation by TAT: saturating concentration of MAP
[9] = system: microtubules; experiment: Immunofluorescence of acetylation distribution on microtubules; type: biochemical; settings: taxol stabilized microtubules; antibody specific for acetylated tubulin; Figure 4
Method in brief: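 Recombinant TAT acetylated taxol-stabilized microtubules in vitro. Excess enzyme was used at a 10:1 TAT:tubulin molar ratio and sampled over a time course. Marks were detected by immunofluorescence. Line-scans were taken along microtubules in the acetylated-tubulin channel. End analysis at 15 s averaged 25 line-scans from the tip to 5 µm inward.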

[10] = system: TAT; settings: ref Friedmann et al., 2012; cited from earlier work
[11] = system: microtubules and tubulin; experiment: Acetylation activity of TAT mutants with microtubules and tubulin; type: biochemical; settings: Figure 2C
[12] = system: S. cerevisiae microtubules; experiment: Single-molecule TIRF of TAT-GFP on S. cerevisiae microtubules; type: binding, Saccharomyces cerevisiae; settings: purified S. cerevisiae microtubules and engineered with human C-terminal tails
[13] = system: microtubules; experiment: Activity of bead-coupled biotinylated TAT with microtubules; type: biochemical; settings: 1 µm streptavidin beads; Figure 6A
Method in brief: (§1)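 Biotinylated TAT was either immobilized on 1 µm diameter streptavidin beads or left free in solution. Each form was reacted with tubulin or with microtubules. Activity was normalized to the free enzyme. About 15% unpolymerized tubulin was present in the microtubule reactions.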

[14] = system: tubulin; experiment: Activity of bead-coupled biotinylated TAT with tubulin; type: biochemical; settings: 1 µm streptavidin beads; Figure 6A
Method in brief: as §1

B1: TAT: Homo sapiens TAT (1–196) expressed in Escherichia coli as a GST-fusion (protein)
chain: MEFPFDVDALFPERITVLDQHLRPPARRPGTTTPARVDLQQQIMTIIDELGKASAKAQNLSAPITSASRMQSNRHVVYILKDSSARPAGKGAIIGFIKVGYKKLFVLDDREAHNEVEPLCILDFYIHESVQRHGHGRELFQYMLQKERVEPHQLAIDRPSQKLLKFLNKHYNLETTVPQVNNFVIFEGFFAHQHRP
modifications: left off: GST, end not stated, state not stated
Catalytic rate with tubulin [1]: 0.4 h⁻¹
Acetylation rate with microtubules [2]: ~1.6 h⁻¹
Kd [3]: ~44 µM
Stable complex formation with unpolymerized tubulin [4]: undetectable
Stacking of dolastatin-induced tubulin rings [5]: promotes stacking of dolastatin-induced tubulin rings in a dose-dependent manner
TAT activity with microtubules vs unpolymerized tubulin [6]: largest activity enhancement over unpolymerized tubulin is seen with microtubules
Total microtubule length scanned, subtilisin-treated vs untreated microtubules ([7]; 50 microtubules, Figure 5F): covers the same total microtubule length
Interaction time (τ), labeled spastin ([7]; microtubules coated with DyLight 550 labeled spastin, ATPγS): 1.5 s
Average microtubule length scanned ([7]; undecorated microtubules, Figure S5B): 2.9 µm
Maximum scan excursion ([7]; undecorated microtubules, excursions up to, Figure S5B): up to 10.4 µm
Acetylation of unmodified microtubules vs brain microtubules ([8]; Figures S5G and S5H): as effectively as brain microtubules
Microtubule acetylation after removal of C-terminal tails ([8]; subtilisin microtubules, Figure 5F): unaffected by removal of the C-terminal tails
Distribution of acetylation along microtubule [9]: acetylates along the entire microtubule without a preference for ends
Km [10]: ~32 µM

B2: F105A TAT mutant: F105A TAT mutant defective in acetylation (protein)
chain: MEFPFDVDALFPERITVLDQHLRPPARRPGTTTPARVDLQQQIMTIIDELGKASAKAQNLSAPITSASRMQSNRHVVYILKDSSARPAGKGAIIGFIKVGYKKLAVLDDREAHNEVEPLCILDFYIHESVQRHGHGRELFQYMLQKERVEPHQLAIDRPSQKLLKFLNKHYNLETTVPQVNNFVIFEGFFAHQHRPPAPSLRATRHSRAAAVDPTPAAPARKLPPKRAEGDIKPYSSSDREFLKVAVEPPWPLNRAPRRATPPAHPPPRSSSLGNSPERGPLRPFVPEQELLRSLRLCPPHPTARLLLAADPGGSPAQRRRTRGTPPGLVAQSCCYSRHGGVNSSSPNTGNQDSKQGEQETKNRSASEEQALSQDGSGEKPMHTAPPQAPAPPAQSWTVGGDILNARFIRNLQERRSTRPW
Effect of mutation on TAT activity ([11]; N≥3): defective in acetylation
Effect of mutation on TAT activity ([11]; N≥3, listed as Phe105): severely impairs enzyme activity with both tubulin and microtubules
Stacking of dolastatin-induced tubulin rings [5]: impaired in stack formation

B3: TAT-GFP: purified TAT-GFP for single-molecule TIRF microscopy (protein)
chain: MEFPFDVDALFPERITVLDQHLRPPARRPGTTTPARVDLQQQIMTIIDELGKASAKAQNLSAPITSASRMQSNRHVVYILKDSSARPAGKGAIIGFIKVGYKKLFVLDDREAHNEVEPLCILDFYIHESVQRHGHGRELFQYMLQKERVEPHQLAIDRPSQKLLKFLNKHYNLETTVPQVNNFVIFEGFFAHQHRPPAPSLRATRHSRAAAVDPTPAAPARKLPPKRAEGDIKPYSSSDREFLKVAVEPPWPLNRAPRRATPPAHPPPRSSSLGNSPERGPLRPFVPEQELLRSLRLCPPHPTARLLLAADPGGSPAQRRRTRGTPPGLVAQSCCYSRHGGVNSSSPNTGNQDSKQGEQETKNRSASEEQALSQDGSGEKPMHTAPPQAPAPPAQSWTVGGDILNARFIRNLQERRSTRPW
modifications: left off: GFP, end not stated, kept
Interaction time (τ), doublecortin ([7]; microtubules with saturating doublecortin): 1.4 s
1D diffusion coefficient on microtubules ([7]; undecorated microtubules, MSD fit, 100 ms frames, mean, legend: fit): 0.27 µm^2/s and 0.27 ± 0.01 µm^2/s
Scan starting position ([7]; undecorated microtubules, N=163, Figure 5D): randomly distributed on the microtubule, showing no bias for ends
Interaction time (τ) on microtubules ([7]; undecorated microtubules, exponential fit corrected for photobleaching, N=269): 1.5 s and 1.5 ± 0.3 s
Scanning on S. cerevisiae microtubules [12]: do not observe TAT-GFP scanning
Activity of GFP fusion vs untagged protein ([8]; Figure S5): comparable to that of the untagged protein

B4: doublecortin: microtubule binding protein covering the fenestration at the vertices between four tubulin dimers (protein)
chain: MELDFGHFDERDKTSRNMRGSRMNGLPSPTHSAHCSFYRTRTLQALSNEKKAKKVRFYRNGDRYFKGIVYAVSSDRFRSFDALLADLTRSLSDNINLPQGVRYIYTIDGSRKIGSMDELEEGESYVCSSDNFFKKVEYTKNVNPNWSVNVKTSANMKAPQSLASSNSAQARENKDFVRPKLVTIIRSGVKPRKAVRVLLNKKTAHSFEQVLTDITEAIKLETGVVKKLYTLDGKQVTCLHDFFGDDDVFIACGPEKFRYAQDDFSLDENECRVMKGNPSATAGPKASPTPQKTSAKSPGPMRRSKSPADSGNDQDANGTSSSQLSTPKSKQSPISTPTSPGSLRKHKDLYLPLSLDDSDSLGDSM
Effect on TAT-GFP microtubule scanning ([7]; Figure 5F): no effect
Effect on microtubule acetylation by TAT ([8]; Figure 5F): no effect

B5: kinesin: motor domain of kinesin-5 (protein)
chain: MASQPNSSAKKKEEKGKNIQVVVRCRPFNLAERKASAHSIVECDPVRKEVSVRTGGLADKSSRKTYTFDMVFGASTKQIDVYRSVVCPILDEVIMGYNCTIFAYGQTGTGKTFTMEGERSPNEEYTWEEDPLAGIIPRTLHQIFEKLTDNGTEFSVKVSLLEIYNEELFDLLNPSSDVSERLQMFDDPRNKRGVIIKGLEEITVHNKDEVYQILEKGAAKRTTAATLMNAYSSRSHSVFSVTIHMKETTIDGEELVKIGKLNLVDLAGSENIGRSGAVDKRAREAGNINQSLLTLGRVITALVERTPHVPYRESKLTRILQDSLGGRTRTSIIATISPASLNLEETLSTLEYAHRAKNILNKPEVNQKLTKKALIKEYTEEIERLKRDLAAAREKNGVYISEENFRVMSGKLTVQEEQIVELIEKIGAVEEELNRVTELFMDNKNELDQCKSDLQNKTQELETTQKHLQETKLQLVKEEYITSALESTEEKLHDAASKLLNTVEETTKDVSGLHSKLDRKKAVDQHNAEAQDIFGKNLNSLFNNMEELIKDGSSKQKAMLEVHKTLFGNLLSSSVSALDTITTVALGSLTSIPENVSTHVSQIFNMILKEQSLAAESKTVLQELINVLKTDLLSSLEMILSPTVVSILKINSQLKHIFKTSLTVADKIEDQKKELDGFLSILCNNLHELQENTICSLVESQKQCGNLTEDLKTIKQTHSQELCKLMNLWTERFCALEEKCENIQKPLSSVQENIQQKSKDIVNKMTFHSQKFCADSDGFSQELRNFNQEGTKLVEESVKHSDKLNGNLEKISQETEQRCESLNTRTVYFSEQWVSSLNEREQELHNLLEVVSQCCEASSSDITEKSDGRKAAHEKQHNIFLDQMTIDEDKLIAQNLELNETIKIGLTKLNCFLEQDLKLDIPTGTTPQRKSYLYPSTLVRTEPREHLLDQLKRKQPELLMMLNCSENNKEETIPDVDVEEAVLGQYTEEPLSQEPSVDAGVDCSSIGGVPFFQHKKSHGKDKENRGINTLERSKVEETTEHLVTKSRLPLRAQINL
Effect on TAT-GFP microtubule scanning ([7]; Figure 5F): no effect
Effect on microtubule acetylation by TAT ([8]; Figure 5F): no effect

B6: bead-coupled TAT: C-terminally biotinylated TAT construct coupled to streptavidin beads 1 µm in diameter (protein, UniProt Q5SQI0 1-421, looked up)
Alpha-tubulin …: MEFPFDVDALFPERITVLDQHLRPPARRPGTTTPARVDLQQQIMTIIDELGKASAKAQNLSAPITSASRMQSNRHVVYILKDSSARPAGKGAIIGFIKVGYKKLFVLDDREAHNEVEPLCILDFYIHESVQRHGHGRELFQYMLQKERVEPHQLAIDRPSQKLLKFLNKHYNLETTVPQVNNFVIFEGFFAHQHRPPAPSLRATRHSRAAAVDPTPAAPARKLPPKRAEGDIKPYSSSDREFLKVAVEPPWPLNRAPRRATPPAHPPPRSSSLGNSPERGPLRPFVPEQELLRSLRLCPPHPTARLLLAADPGGSPAQRRRTRGTPPGLVAQSCCYSRHGGVNSSSPNTGNQDSKQGEQETKNRSASEEQALSQDGSGEKPMHTAPPQAPAPPAQSWTVGGDILNARFIRNLQERRSTRPW
modifications: C-terminal biotin, streptavidin beads
Reduction of activity with microtubules on bead coupling [13]: ~89%
Activity with tubulin when bead-coupled [14]: retained activity with tubulin
